Data on nine molecules can be found in ChEMBL document CHEMBL2086239, “Synthesis and biological evaluation of combretastatin-amidobenzothiazole conjugates as potential anticancer agents” (Eur J Med Chem, 2012).

The subject of one assay is A549. Briefly: Cytotoxicity against human A549 cells assessed as inhibition of cell growth at 10 uM after 48 hrs by SRB assay relative to control. The class given is functional. The following applies: for inhibition of growth at 10 µM: A549, 48 h, read-out: GI. The essentials: (§1)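 SRB protein assay in DMEM with 10% FBS at 37 °C, 5% CO2, 100% relative humidity. Cells seeded in 96-well plates, incubated 24 h, then exposed to drug at 10 µM for 48 h and processed per standard protocol. Absorbance read at 560 nm; growth percentage calculated for test wells relative to control wells.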
For orientation: The SRB assay estimates cell density from bound dye.

The test system of the next assay is COLO 205. Description: Cytotoxicity against human COLO205 cells after 48 hrs assessed as inhibition of cell growth at 10 uM after 48 hrs by SRB assay relative to control. The class given is functional. The settings on record: COLO 205, 48 h, read-out: GI. The essentials: as §1
Assay [1] concerns MCF7. Description: Cell cycle arrest in human MCF7 cells assessed as accumulation at G2/M phase at 4 uM after 24 hrs by FACS analysis (reference value: 34.88%). The class given is functional. For orientation: A flow cytometer gives signals particle by particle.
A further assay deals with IMR-32. Description: Cytotoxicity against human IMR32 cells after 48 hrs assessed as inhibition of cell growth at 10 uM after 48 hrs by SRB assay relative to control. The format is functional. The settings on record: for inhibition of growth at 10 µM: IMR-32, 48 h, read-out: GI. The gist of the method:
as §1

Another assay deals with PC-3. Briefly: Cytotoxicity against human PC3 cells after 48 hrs assessed as inhibition of cell growth at 10 uM after 48 hrs by SRB assay relative to control. The settings on record: PC-3, 48 h, read-out: GI. The class given is functional. The essentials: as §1
Assay [2] has as its system MCF7. Briefly: Cytotoxicity against human MCF7 cells after 48 hrs assessed as inhibition of cell growth at 10 uM after 48 hrs by SRB assay relative to control. The format is functional. The following applies: MCF7, 48 h, read-out: GI. The essentials:
as §1

For assay [3], the system named is MCF7. Briefly: Cell cycle arrest in human MCF7 cells assessed as accumulation at S phase at 4 uM after 24 hrs by FACS analysis (reference value: 6.79%). The format is functional.
The subject of assay [4] is MCF7. Description: Cell cycle arrest in human MCF7 cells assessed as accumulation at G1 phase at 4 uM after 24 hrs by FACS analysis (reference value: 58.33%). The format is functional.
For the next assay, the system named is HEp-2. Briefly: Cytotoxicity against human Hep2 cells after 48 hrs assessed as inhibition of cell growth at 10 uM after 48 hrs by SRB assay relative to control. The format is functional. The following applies: for inhibition of growth at 10 µM: HEp-2, 48 h, read-out: GI. The essentials: as §1
Another assay concerns THP-1. Description: Cytotoxicity against human THP1 cells after 48 hrs assessed as inhibition of cell growth at 10 uM after 48 hrs by SRB assay relative to control. The format is functional. The settings on record: THP-1, 48 h, read-out: GI. The gist of the method:
as §1

In assay [5] the test system is MCF7. Description: Inhibition of microtubule organization in human MCF7 cells at 4 uM after 24 hrs by immunofluorescence analysis. The format is cell-based. The essentials: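 MCF-7 cells were grown in DMEM with 10% fetal calf serum and penicillin/streptomycin at 37 °C and 5% CO2. Cells on cover slips were treated for 24 h, then fixed in 4% paraformaldehyde for 20 min. They were permeabilised with 0.2% Triton X-100, held in methanol at 4 °C overnight and blocked with 1% BSA. Staining used anti-α-tubulin (1:100, 2 h RT), FITC secondary and a DAPI/PI mount, with confocal imaging.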

The structures appear in SMILES notation. Calls of active or inactive are those of the source. The rule behind the calls is not given here.

Turning to `CCOc1ccc2nc(NC(=O)COc3cc(/C=C\c4cc(OC)c(OC)c(OC)c4)ccc3OC)sc2c1`, the inhibition of growth at 10 µM with A549 came out at 27%; in the assay on COLO 205 it was 45%; in the assay on IMR-32, 54%; with PC-3 it was 37%; in the assay with MCF7 [2], 35%; with HEp-2, 49%. In addition, the inhibition of growth at 10 µM in the assay on THP-1 was determined as 37%. In addition, the values for the Activity in the assay on MCF7 [1], in the assay with MCF7 [3] and with MCF7 [4] were 37.67%, 13.91% and 48.43%, respectively.

For the molecule `COc1ccc(/C=C\c2cc(OC)c(OC)c(OC)c2)cc1OCC(=O)Nc1nc2cc(C)c(C)cc2s1`, the inhibition of growth at 10 µM in the assay with A549 stood at 41%; with COLO 205 it was 51%; with IMR-32, 55%; in the assay with PC-3, 36%; in the assay with MCF7 [2] it was 68%; in the assay with HEp-2, 23%. Further, the inhibition of growth at 10 µM in the assay on THP-1 was 76%. In addition, the Activity in the assay with MCF7 [1] is listed as 16.37%; in the assay with MCF7 [3], 3.04%; with MCF7 [4], 80.59%.

In the case of `COc1ccc(/C=C\c2cc(OC)c(OC)c(OC)c2)cc1OCC(=O)Nc1nc2ccc(C)cc2s1`, the inhibition of growth at 10 µM with A549 was found to be 37%; with COLO 205, 33%; in the assay with PC-3, 22%; in the assay on MCF7 [2], 57%; in the assay on HEp-2 it was 44%; in the assay with THP-1, 27%. The values for the Activity in the assay with MCF7 [1], in the assay on MCF7 [3] and in the assay with MCF7 [4] were 42.82%, 15.53% and 41.7%, respectively. In the assay with IMR-32, the “growth inhibition (GI)” value was “inactive”.

Regarding `COc1ccc(/C=C\c2cc(OC)c(OC)c(OC)c2)cc1OCC(=O)Nc1nc2c(C)cccc2s1`, the “growth inhibition (GI)” value with A549 and in the assay with HEp-2 was “inactive” in each case. Further, the inhibition of growth at 10 µM in the assay on COLO 205 was 24%; in the assay on IMR-32, 34%; with PC-3, 24%; with MCF7 [2], 29%; in the assay on THP-1 it was 19%. In addition, the Activity with MCF7 [1] is reported as 28.48%; with MCF7 [3] it was 3.46%; with MCF7 [4], 68.06%.

As for `COc1cccc2c1C(=O)c1c(O)c3c(c(O)c1C2=O)C[C@@](O)(C(=O)CO)C[C@@H]3O[C@H]1C[C@H](N)[C@H](O)[C@H](C)O1` [DOXORUBICIN], the inhibition of growth at 10 µM in the assay on A549 came out at 52%; with COLO 205, 26%; in the assay with IMR-32, 73%; in the assay with PC-3, 75%; in the assay with MCF7 [2], 45%; in the assay on HEp-2, 56%. In addition, the inhibition of growth at 10 µM in the assay on THP-1 was determined as 83%.

With `COC(=O)Nc1nc2cc(C(=O)c3cccs3)ccc2[nH]1`, the inhibition result in the assay on MCF7 [5] was “Active”.

`COc1ccc(/C=C\c2cc(OC)c(OC)c(OC)c2)cc1OCC(=O)Nc1nc2ccc([N+](=O)[O-])cc2s1`: the inhibition of growth at 10 µM in the assay on A549 worked out at 50%; in the assay with COLO 205 it was 46%; in the assay on IMR-32 it was 88%; with PC-3, 47%; with MCF7 [2] it was 69%; with THP-1 it was 80%. Besides, the “growth inhibition (GI)” value with HEp-2 is “inactive”.

As for `COc1ccc(/C=C\c2cc(OC)c(OC)c(OC)c2)cc1OCC(=O)Nc1nc2ccc(Cl)cc2s1`, the “growth inhibition (GI)” value with A549 was “inactive”. The inhibition of growth at 10 µM in the assay on COLO 205 worked out at 17%; with IMR-32 it was 51%; in the assay on PC-3 it was 41%; in the assay on MCF7 [2], 21%; in the assay on HEp-2 it was 47%; with THP-1 it was 70%.

Turning to `COc1ccc(/C=C\c2cc(OC)c(OC)c(OC)c2)cc1OCC(=O)Nc1ccc2ncsc2c1`, the “growth inhibition (GI)” value with A549 is “inactive”. The inhibition of growth at 10 µM with COLO 205 is 11%; in the assay with IMR-32, 46%; in the assay on PC-3, 58%; in the assay with MCF7 [2] it was 19%; in the assay with HEp-2, 20%; in the assay with THP-1, 41%.
